Reference: ChEMBL document CHEMBL1121452, “8-Chloro-1-methyl-6-phenyl-4H-s-triazolo[4,3-a][1,4]benzodiazepines with substituents at C-4” (1980)

Key:
Assay type in all cases: functional
[1] = species: Mus musculus; assay: Evaluated for the antagonism of nicotine induced death (D) in CF1 mice
Summary of the method: (§1)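 Compounds dissolved or suspended in 0.25% aqueous methylcellulose and given ip to mice in groups of four or six per dose, at several dose levels spaced 0.3 log units apart. Scoring follows previously described procedures. ED50 values in mg/kg were calculated by the Spearman-Karber method.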

[2] = species: Mus musculus; assay: Evaluated for the pentylene induced clonic convulsions (P) in CF1 mice; summary of the method: as §1
[3] = species: Mus musculus; assay: Evaluated for antagonistic activity on nicotine-induced tonic-extensor convulsions (TE) in CF1 mice; summary of the method: as §1
[4] = species: Mus musculus; assay: Loss of righting reflex (LORR) was evaluated in CF1 mice; summary of the method: as §1
[5] = species: Mus musculus; assay: Loss of traction (TR) was evaluated in CF1 mice; summary of the method: as §1
[6] = species: Mus musculus; assay: Loss of righting reflex (LORR) was evaluated in mice; summary of the method: as §1
[7] = species: Mus musculus; assay: Loss of traction (TR) was evaluated in mice; summary of the method: as §1

Row | Structure (SMILES) | ED50 [1] [mg/kg] | ED50 [2] [mg/kg] | ED50 [3] [mg/kg] | ED50 [4] [mg/kg] | ED50 [5] [mg/kg] | ED50 [6] [mg/kg] | ED50 [7] [mg/kg]
1 | CC(=O)OC1N=C(c2ccccc2)c2cc(Cl)ccc2-n2c(C)nnc21 (centres undefined) | 1 | 8.9 | 1 | > 200 | 18 | – | –
2 | Cc1nnc2n1-c1ccc(Cl)cc1C(c1ccccc1)=NC2C (centres undefined) | 0.056 | 0.1 | 0.056 | – | 1.8 | > 200 | –
3 | CCOC(=O)C1(C)N=C(c2ccccc2)c2cc(Cl)ccc2-n2c(C)nnc21 (centres undefined) | 18 | 40 | 16 | > 200 | 112 | – | –
4 | CCOC(=O)CC1(C(=O)OCC)N=C(c2ccccc2)c2cc(Cl)ccc2-n2c(C)nnc21 (centres undefined) | > 200 | > 50 | > 200 | > 200 | > 200 | – | –
5 | Cc1nnc2n1-c1ccc(Cl)cc1C(c1ccccc1)NC2=O (centres undefined) | – | > 25 | > 100 | > 100 | > 100 | – | –
6 | Cc1nnc2n1-c1ccc(Cl)cc1C(c1ccccc1)=[N+]([O-])C2 | 0.2 | 1.8 | 0.2 | > 200 | 10 | – | –
7 | Cc1nnc2n1-c1ccc(Cl)cc1C(c1ccccc1)=NC2N (centres undefined) | 0.63 | 3.5 | 0.36 | – | 18 | > 100 | –
8 | CCOC(=O)C1N=C(c2ccccc2)c2cc(Cl)ccc2-n2c(C)nnc21 (centres undefined) | 45 | > 100 | 50 | – | > 100 | > 100 | –
9 | Cc1nnc2n1-c1ccc(Cl)cc1C1(c3ccccc3)ON1C2 (centres undefined) | 0.12 | 0.2 | 0.12 | > 25 | 2.5 | – | –
10 | Cc1nnc2n1-c1ccc(Cl)cc1C(c1ccccc1)=NC2CC(=O)O (centres undefined) | 0.9 | 5 | 0.9 | – | 13 | > 200 | –
11 | Cc1nnc2n1-c1ccc(Cl)cc1C(c1ccccc1)N=C2N (centres undefined) | 40 | > 100 | 40 | > 200 | > 200 | – | –
12 | CCOC(=O)C1(N)N=C(c2ccccc2)c2cc(Cl)ccc2-n2c(C)nnc21 (centres undefined) | 4.5 | 32 | 3.1 | > 200 | 159 | – | –
13 | Cc1nnc2n1-c1ccc(Cl)cc1C(c1ccccc1)=NC2O (centres undefined) [4-HYDROXY-ALPRAZOLAM] | 4 | 8.9 | 4 | > 50 | 23 | – | –
14 | Cc1nnc2n1-c1ccc(Cl)cc1C(c1ccccc1)=NC2 [ALPRAZOLAM] | 0.02 | 0.2 | 0.02 | > 100 | – | – | 0.6
